This is a sample that favours compounds with a hit; in the whole collection about 2.3% have one here.
CHT block – inhibitors of human choline transporter CHT. High affinity choline transporter 1 (Homo sapiens), Q9GZV3. CHT-expressing cells, membrane potential dye, choline response; active compounds read low. B-score at 10 µM. actives 0.86% (n = 310,000);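 active means B-score over 3 SD under the library average, and starting fluorescence ratio not unusually high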;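 further: choline stimulus applied at its EC90 after an EC20 pre-addition; B-score computed on integrated fluorescence ratio after choline addition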
GalR3 antag – GalR3 antagonists in HEK293 cells, primary screen, cell-based, fluorescence readout. Galanin receptor type 3 (Homo sapiens), O60755. HEK293 GalR3-CNG cAMP membrane potential fluorescence; galR3 body fused to GalR1 C-terminus. inhibition, % at 3 µM. actives 0.44% (n = 360,000). AID 651719, 2012;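 active means inhibition above the screen-wide average plus 3 SD, cut at about 13% in these data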;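 further: forskolin and galanin both at EC90 stimulate the cells; cAMP rise reported by CNG channel membrane potential dye signal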
Target sequence (O60755 1-299 limits assumed): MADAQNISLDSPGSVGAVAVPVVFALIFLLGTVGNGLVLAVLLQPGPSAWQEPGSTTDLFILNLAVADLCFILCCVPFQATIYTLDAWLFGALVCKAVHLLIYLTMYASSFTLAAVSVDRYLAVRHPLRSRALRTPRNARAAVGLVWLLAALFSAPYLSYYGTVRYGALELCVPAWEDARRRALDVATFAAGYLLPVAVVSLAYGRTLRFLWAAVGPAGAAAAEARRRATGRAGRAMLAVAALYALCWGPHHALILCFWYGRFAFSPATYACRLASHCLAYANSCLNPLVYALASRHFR
NR2E3 ag-1 – NR2E3 agonists in two-hybrid cells, primary screen, cell-based, luminescence, CHO-S, Gal4-NCOR/VP16-NR2E3. Photoreceptor-specific nuclear receptor (Homo sapiens), Q9Y5X4. luciferase. inhibition of corepressor binding, % at 3.98 µM. actives 0.35% (n = 360,000). AID 602229, 2012;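 active means inhibition above the mean of all tested compounds plus 3 SD, cut at about 70% in these data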;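 further: higher means lower luciferase signal from less NR2E3 corepressor binding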
NR2E3 ag-2 – inhibitors of NR2E3-RetCOR corepressor binding, primary screen, NR2E3 agonist project, biochemical, TR-FRET, GST-NR2E3, biotin-RetCOR; Photoreceptor-specific nuclear receptor (Homo sapiens), Q9Y5X4; 1536-well; inhibition of corepressor binding, % at 4.78 µM; actives 0.12% (n = 320,000);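 active means percent inhibition above the cutoff of mean plus 3 SD of all tested compounds, set per screening campaign, cut at about 20% in these data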
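Test system – NR2E3–RetCOR corepressor complex · Quantity – NR2E3 fusion 1.35 nM · Buffer or medium – Tris pH 7.5 · Incubation – Compound–protein incubation for 5 h at 4 °C · Technique – TR-FRET, Eu(K)-anti-GST donor, streptavidin-D2 acceptor, ex 340, em 617/671 nm · Evaluation – percent inhibition of 671/617 nm emission ratio versus biotin and DMSO controls · Plate – 1536-well format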
COUP-TFII inh – NR2F2 transcriptional activity inhibitors, primary screen, cell-based, luciferase reporter, HEK293T, luminescence | AID 686940, 2013 | COUP transcription factor 2 (Homo sapiens), P24468 | HEK293T NGFI-A luciferase reporter | inhibition, % at 8.6 µM | actives 0.7% (n = 370,000);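 active means inhibition above a per-plate cutoff, mean inhibition of test wells between control levels plus 3 SD, cut at about 38% in these data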;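 further: cells cotransfected with COUP-TFII expression vector driving the NGFI-A reporter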
Target sequence (P24468 whole entry, looked up): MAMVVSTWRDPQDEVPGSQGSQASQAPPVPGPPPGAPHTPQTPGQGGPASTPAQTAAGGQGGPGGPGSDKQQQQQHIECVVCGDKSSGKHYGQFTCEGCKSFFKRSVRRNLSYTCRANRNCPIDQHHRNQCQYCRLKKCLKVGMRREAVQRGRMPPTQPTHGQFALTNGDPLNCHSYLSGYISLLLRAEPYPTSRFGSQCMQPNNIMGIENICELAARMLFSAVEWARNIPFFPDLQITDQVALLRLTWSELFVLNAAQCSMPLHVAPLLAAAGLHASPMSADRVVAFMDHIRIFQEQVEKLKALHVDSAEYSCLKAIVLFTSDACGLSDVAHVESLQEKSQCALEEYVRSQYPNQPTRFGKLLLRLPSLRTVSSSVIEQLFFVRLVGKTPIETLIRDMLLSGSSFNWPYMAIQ
CHT PAM – CHT positive allosteric modulators, primary screen, cell-based, membrane potential dye, choline EC20; High affinity choline transporter 1 (Homo sapiens), Q9GZV3; CHT-expressing cells; active compounds read high; LV-AA mutant CHT in HEK293 cells; B-score at 10 µM; actives 0.49% (n = 310,000); AID 488977, 2010;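 active means initial fluorescence not abnormally high and integrated response B-score, plate-corrected, over 3 SD above library mean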
NR2E3 ag confirm – NR2E3 agonist confirmation in cells, cell-based, luminescence, CHO-S two-hybrid; shares compounds with NR2E3 ag-1; CHO-S mammalian two-hybrid NR2E3-NCOR, luciferase luminescence; inhibition, % at 3.98 µM; actives 51% (n = 2,300); AID 624378, 2012;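 active means average inhibition above a cutoff equal to the mean inhibition of all tested compounds plus one SD, cut at about 70% in these data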
VP16 counter – GAL4-VP16 reporter modulators, confirmation, counter-screen for NR2E3 agonist project, cell-based, luminescence, CHO-S, high throughput | inhibition, % at 3.98 µM | AID 624379, 2012 | CHO-S GAL4-VP16 luciferase reporter | actives 29% (n = 2,300) | shares compounds with NR2E3 ag-1;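 active means mean inhibition above a cutoff equal to the average over all tested compounds plus one standard deviation, cut at about 70% in these data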;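 further: luciferase from a UAS reporter driven by GAL4-VP16 transactivation; higher means less reporter light so more repression of VP16 activity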
GalR3 antag conf – GalR3 antagonist hit confirmation, cell-based, fluorescence, triplicate. inhibition, % at 3 µM. actives 59% (n = 1,600). AID 652245, 2013. shares compounds with GalR3 antag. HEK293 GalR3 CNG cAMP biosensor, membrane potential fluorescence; galR3 fused to GalR1 carboxy tail; challenged with forskolin and galanin at EC90;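 active means inhibition above the primary screen's cutoff, the mean inhibition of all screened compounds plus 3 SD, cut at about 13% in these data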
HEK-CNG parental – nonspecific cAMP agonists in parental HEK-CNG cells, counter-screen for GalR3 antagonist project, cell-based, fluorescence, high throughput. shares compounds with GalR3 antag. HEK293-CNG parental cells, cAMP membrane potential fluorescence; normalised: DMSO wells 0%, forskolin wells 100%. activation, % at 3 µM. actives 10% (n = 1,600); in the data active means activation above about 1.3%
Gal4-VP16 ctr – Gal4-VP16 luciferase reporter inhibitors, counter-screen for COUP-TFII antagonist project, cell-based, luminescence, HEK293; shares compounds with COUP-TFII inh; inhibition, % at 8.5 µM; actives 25% (n = 2,500); in the data active means inhibition above about 13%
COUP-TFII conf – NR2F2 transcriptional activity inhibitors, confirmation, cell-based, luciferase reporter, HEK293, triplicate; actives 45% (n = 2,500); inhibition, % at 8.5 µM; HEK293 NGFI-A luciferase reporter, luminescence; AID 687008, 2013; shares compounds with COUP-TFII inh;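 active means mean inhibition over three repeats above a set limit taken from the earlier primary screen, cut at about 38% in these data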
Large screens that a line does not name were inactive (follow-up assays come after a bar, where shown).

Cc1nc2ncnn2c(N2CCN(c3cccc(C(F)(F)F)c3)CC2)c1C	NR2E3 ag-1 70.8, COUP-TFII inh 43.5 | NR2E3 ag confirm 72.4 | VP16 counter inactive | Gal4-VP16 ctr inactive | COUP-TFII conf inactive
C[C@H]1/C=C/CC(=O)N[C@@H](c2ccc3ccccc3c2)[C@@H](C)/C=C/CC(=O)N[C@H]1c1ccc2ccccc2c1	none (no result: CHT block, GalR3 antag, NR2E3 ag-1, NR2E3 ag-2, CHT PAM)
COc1cccc(-c2c(C(=O)N/N=C/c3sccc3C)nnn2-c2nonc2N)c1	none (no result: GalR3 antag) | GalR3 antag conf inactive | HEK-CNG parental inactive
O=c1c2ccccc2sc2ccc(C#CC3(O)CCCCC3)cc12	NR2E3 ag-1 99, COUP-TFII inh 96 | NR2E3 ag confirm 85 | VP16 counter 73 | Gal4-VP16 ctr 90 | COUP-TFII conf 105
Cc1[nH]c2ccccc2c1/C=N/NC(N)=S	none
CSc1ccc(C#N)cc1NC(=O)c1ccc(Cl)nc1	none
COc1ccc(C(C)=O)cc1CSC(=N)N	none
Cc1cc(C(=O)Nc2ccc(Cl)cc2)c(C)n1-c1ccccc1	NR2E3 ag-1 88, COUP-TFII inh 86 | NR2E3 ag confirm 82 | VP16 counter inactive | Gal4-VP16 ctr 81 | COUP-TFII conf 99
CCOc1ccc(C2/C(=C(/O)c3ccc(F)cc3)C(=O)C(=O)N2CCCN(C)C)cc1 (stereo not given)	none
Fc1ccc(N=C2NN=C(c3cc(F)ccc3F)CS2)cc1	none
CN=c1scc(-c2ccccc2F)n1/N=C/c1ccc[nH]1	NR2E3 ag-1 96.6, COUP-TFII inh 106.5 | NR2E3 ag confirm 89.8 | VP16 counter 80.2 | Gal4-VP16 ctr 86.0 | COUP-TFII conf 107.0
Cc1nc(CN(C)C(=O)c2cc(COc3ccc4ncccc4c3)on2)cs1	GalR3 antag 67.9, COUP-TFII inh 57.7 | NR2E3 ag confirm 87.3 | VP16 counter 77.7 | GalR3 antag conf 108.0 | HEK-CNG parental inactive | Gal4-VP16 ctr inactive | COUP-TFII conf 51.6
Fc1ccc(F)c(C2=NNC(=Nc3ccccc3F)SC2)c1	none
Cc1ccc2[nH]c3c(N4CCc5ccccc5C4)ncnc3c2c1	COUP-TFII inh 60 | NR2E3 ag confirm 94 | VP16 counter 77 | Gal4-VP16 ctr inactive | COUP-TFII conf 50
Cc1ccc(NC(=O)c2cc(C)n(-c3ccccc3)c2C)cc1	COUP-TFII inh 70 | NR2E3 ag confirm inactive | VP16 counter inactive | Gal4-VP16 ctr 60 | COUP-TFII conf 84
O=S(=O)(NCC1CCCO1)c1ccc(-c2ccc(S(=O)(=O)NCC3CCCO3)cc2)cc1 (stereo not given)	GalR3 antag 97, COUP-TFII inh 68 | NR2E3 ag confirm 92 | VP16 counter 73 | GalR3 antag conf 106 | HEK-CNG parental inactive | Gal4-VP16 ctr inactive | COUP-TFII conf 64
Cc1ccc(C#N)c(SCc2nnc(-c3ccc(Cl)cc3)o2)n1	NR2E3 ag-1 72, COUP-TFII inh 77 | NR2E3 ag confirm 77 | VP16 counter inactive | Gal4-VP16 ctr 45 | COUP-TFII conf 89
O=C(NCc1cccc(Cl)c1)c1cc(COc2ccc3ncccc3c2)on1	NR2E3 ag-1 75.7, COUP-TFII inh 68.0 | NR2E3 ag confirm 95.5 | VP16 counter 79.0 | Gal4-VP16 ctr inactive | COUP-TFII conf 55.1
Cc1ccccc1Cn1c(C)nc2ccccc21	GalR3 antag 60, COUP-TFII inh 47 | NR2E3 ag confirm 93 | VP16 counter 82 | GalR3 antag conf 103 | HEK-CNG parental inactive | Gal4-VP16 ctr inactive | COUP-TFII conf 46
CC(=NNC(=S)Nc1ccccc1Cl)c1ccccn1	NR2E3 ag-1 86, COUP-TFII inh 51 (no result: CHT block, NR2E3 ag-2, CHT PAM) | NR2E3 ag confirm inactive | VP16 counter inactive | Gal4-VP16 ctr inactive | COUP-TFII conf inactive
CCN1/C(=C\c2ccc3cc(C)ccc3[n+]2CC)Sc2cc(C)c(C)cc21	GalR3 antag 59, NR2E3 ag-1 85, COUP-TFII inh 67 (no result: CHT block, NR2E3 ag-2, CHT PAM) | NR2E3 ag confirm 98 | VP16 counter 87 | GalR3 antag conf 74 | HEK-CNG parental 6.3 | Gal4-VP16 ctr inactive | COUP-TFII conf 53
Cc1cc(C)c(C#N)c(SCc2nnc(-c3ccccc3)o2)n1	NR2E3 ag-1 88, COUP-TFII inh 81 | NR2E3 ag confirm 73 | VP16 counter inactive | Gal4-VP16 ctr 57 | COUP-TFII conf 92
c1ccc(CCNc2ccnc3cc4ccccc4cc23)cc1	GalR3 antag 19, NR2E3 ag-1 93, COUP-TFII inh 65 (no result: CHT block, NR2E3 ag-2, CHT PAM) | NR2E3 ag confirm 97 | VP16 counter 82 | GalR3 antag conf inactive | HEK-CNG parental 3.3 | Gal4-VP16 ctr 15 | COUP-TFII conf 59
COC(=O)[C@]12C[C@H](CC(=O)NCCCCc3ccccc3)C(=O)N(CCc3ccc(OC)c(OC)c3)C1=C[C@H](C(C)(C)C)O[C@@H]2C	none (no result: CHT block, GalR3 antag, NR2E3 ag-1, NR2E3 ag-2, CHT PAM)
CC(CCCC(C)(C)O)NC(=O)c1cc(COc2ccc3ncccc3c2)on1 (stereo not given)	GalR3 antag 14.8, COUP-TFII inh 59.8 | NR2E3 ag confirm 88.3 | VP16 counter 75.2 | GalR3 antag conf 50.2 | HEK-CNG parental inactive | Gal4-VP16 ctr inactive | COUP-TFII conf 48.5
N#Cc1c(Cl)nc2c(c1C#N)CCCC2	none
CC(=O)Nc1cccc(N(C)S(C)(=O)=O)c1	none
